OXTR potentiate – human OXTR potentiation; P30559; CHO-OTR cells, Fluo-8 calcium fluorescence, potentiator mode; 0% = oxytocin EC15, 100% = EC100; activation, % at 3 µM; 0.061% of 320,000 active;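 active = activation above that plate's cutoff, the mean activation of tested compounds plus 3 SD, cut at about 6.6% in these data, passing the limit was not always enough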;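 also: 100% uses oxytocin at 75 nM as the full agonist control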
Target sequence (P30559 whole entry, looked up): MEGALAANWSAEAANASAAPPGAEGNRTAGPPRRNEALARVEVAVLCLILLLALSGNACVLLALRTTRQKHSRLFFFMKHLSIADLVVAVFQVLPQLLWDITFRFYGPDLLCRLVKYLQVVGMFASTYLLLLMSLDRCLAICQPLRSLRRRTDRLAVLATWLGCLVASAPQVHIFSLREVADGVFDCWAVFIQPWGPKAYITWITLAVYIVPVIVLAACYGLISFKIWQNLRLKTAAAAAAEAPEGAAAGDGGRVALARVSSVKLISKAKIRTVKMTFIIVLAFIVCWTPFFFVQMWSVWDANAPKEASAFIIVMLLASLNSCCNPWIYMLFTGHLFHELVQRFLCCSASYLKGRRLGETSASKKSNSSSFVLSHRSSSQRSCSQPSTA
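Assay system: CHO-OTR cells, human receptor / Also added: oxytocin at about EC15, sub-maximal agonist stimulus / Dosing: single dose, 3.0 µM nominal final compound concentration / Incubation: 6 min pre-incubation, 100 s read / Technique: Fluo-8 calcium dye fluorescence / Read-out: % activation vs EC15 and EC100 oxytocin / Benchmarks: EC15 oxytocin low, 75 nM oxytocin high / Replicates: singlicate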
TRPML3 ag – activates the human TRPML3 channel. HEK293 TRPML3-YFP, Fluo-8 calcium fluorescence; 100% = the carbachol control signal. activation, % at 3 µM. 0.29% of 220,000 active. AID 1448;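 active = activation above its plate's cutoff, the mean activation of the plate's test wells plus 3 SD, cut at about 12% in these data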;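 also: 0% = DMSO only wells and 100% = carbachol wells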
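Test system: HEK293 cells stably carrying human TRPML3-YFP; Doses: single dose, 3 µM final nominal compound, 0.3% DMSO final; Schedule: dye loading 1 h 37 °C then 30 min ambient, 125 s read; Technique: Fluo-8 calcium fluorescence; Benchmarks: high control carbachol 87 µM, low control DMSO.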
OXTR ag – human OXTR agonism; 0.32% of 320,000 active; P30559; activation, % at 3 µM; CHO-OTR cells, Fluo-8 calcium fluorescence; normalized: DMSO 0%, oxytocin 100%;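 active = activation above the mean of all tested compounds plus 3 SD, cutoff set per screening run, cut at about 20% in these data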;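 also: peak over basal fluorescence ratio from a 100 s FLIPR kinetic read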
zfTRPN1 agonist – agonists of zebrafish TRPN1 channel. 0.18% of 220,000 active. activation, % at 3 µM. HEK293 zebrafish TRPN1-YFP, Fluo-8 calcium fluorescence; 100% = response to 87 µM carbachol;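 active = activation above its plate's cutoff, the mean activation of test wells on that plate plus 3 SD, cut at about 19% in these data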;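 also: 0% = DMSO alone and 100% = 87 µM carbachol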
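Control set: carbachol 87 µM as high control, DMSO as low control; system: HEK293 stable line with zebrafish TRPN1-YFP; read-out: % activation versus carbachol response; detection: intracellular calcium fluorescence with Fluo-8; doses: single test compound dose, 3 µM nominal, 0.3% DMSO; schedule: dye 1 h 37 °C plus 30 min RT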
V1aR counter – V1a receptor agonism, counter-screen for OXTR agonists; P37288; CHO-V1R cells, Fluo-8 calcium fluorescence, agonist mode; 0% DMSO, 100% 3 nM vasopressin; activation, % at 3 µM; 0.25% of 320,000 active; AID 2797;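 active = activation above the mean activation of all tested compounds plus 3 SD, per screening run, cut at about 20% in these data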;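 also: signal is peak over basal fluorescence ratio across a 100 second FLIPR read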
Target sequence (P37288 whole entry, looked up): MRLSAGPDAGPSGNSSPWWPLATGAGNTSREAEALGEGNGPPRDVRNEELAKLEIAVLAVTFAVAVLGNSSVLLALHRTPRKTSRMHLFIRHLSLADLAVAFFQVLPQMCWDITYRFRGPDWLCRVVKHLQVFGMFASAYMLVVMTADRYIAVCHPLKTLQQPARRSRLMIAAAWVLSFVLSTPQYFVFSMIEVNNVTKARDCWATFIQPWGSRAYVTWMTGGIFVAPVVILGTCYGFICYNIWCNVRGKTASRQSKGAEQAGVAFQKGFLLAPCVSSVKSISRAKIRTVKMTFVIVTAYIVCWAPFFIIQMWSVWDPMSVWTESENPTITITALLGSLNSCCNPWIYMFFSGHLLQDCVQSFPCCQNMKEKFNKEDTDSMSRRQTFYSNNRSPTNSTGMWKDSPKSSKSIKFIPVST
TRPN1 counter – activates zebrafish TRPN1, counter-screen for TRPML3 agonists | shares compounds with TRPML3 ag | HEK293 zebrafish TRPN1-YFP, Fluo-8 calcium fluorescence; scaled: carbachol wells 100%, DMSO wells 0% | activation, % at 3 µM | 10% of 310 active | AID 1525;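 active = mean activation over replicates above a set limit taken from the earlier TRPN1 channel primary screen, cut at about 19% in these data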;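 also: 100% = carbachol and 0% = 0.3% DMSO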
TRPML3 confirm – human TRPML3 agonism, confirmation | shares compounds with TRPML3 ag | HEK293 TRPML3-YFP, Fluo-8 calcium fluorescence; 100% set by carbachol, 0% by DMSO | activation, % at 3 µM | 80% of 310 active | AID 1526;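 active = activation above a set limit derived from the earlier primary screen, cut at about 12% in these data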
Starred values were filed as active, the others as inactive; · = not tested or not shown. A selection: hits, their analogues and other compounds. The true share with any hit is near 0.59%.

SMILES | OXTR potentiate | TRPML3 ag | OXTR ag | zfTRPN1 agonist | V1aR counter | TRPN1 counter | TRPML3 confirm
O=C(C1=C(O)C(=O)N(c2nccs2)C1c1ccccc1)c1cc2ccccc2o1 (centres undefined) | -9.4 | 12.2* | 20.1* | 16.1 | 185.6* | 5.2 | 1.9
COc1ccc(C(=O)CSc2nnn(-c3cccc(NC(C)=O)c3)n2)cc1 | -9.2 | 12.2* | 0.5 | 7.1 | 3.2 | 12.1 | 21.3*
CSc1nsc(/C=C/Nc2cccc(Cl)c2)c1C#N | -25.9 | 39.7* | 1.3 | 0.6 | 0.3 | 0.4 | 14.1*
CC(C)C1CCC(C(=O)N[C@H](Cc2ccccc2)C(=O)O)CC1 (some centres undefined) | -4.3 | 0.9 | 0.2 | 0.3 | 0.5 | · | ·
Cc1ccc(S(=O)(=O)N2CCCC2C(=O)NCc2ccccc2Cl)cc1 (centres undefined) | -3.0 | · | -1.2 | · | 0.0 | · | ·
CC1CCN(S(=O)(=O)c2ccc(C(C)C)cc2)CC1 | -10.8 | 67.7* | -2.2 | 1.6 | -1.2 | 8.5 | 118.2*
COc1ccc(OC)c(N(CC(=O)NC2CCCC2)S(=O)(=O)c2ccc(OC)c(OC)c2)c1 | -6.7 | · | 0.1 | · | -0.6 | · | ·
O=C(NCC(=O)N1CCN(S(=O)(=O)c2ccccc2F)CC1)c1ccc2c(c1)OCO2 | -3.8 | · | -0.6 | · | 0.4 | · | ·
CN(CC(=O)O/N=C(\N)c1cccc([N+](=O)[O-])c1)S(=O)(=O)c1ccccc1 | -4.7 | 95.5* | 1.9 | 0.1 | 4.2 | 1.7 | 36.4*
Cc1cc(C)c(C(=O)c2ccc(C(=O)N(C(C)C)C(C)C)cc2)c(C)c1 | -6.8 | 18.3* | -1.6 | -2.1 | -1.8 | 3.6 | 74.0*
COc1ccc(OC)c(S(=O)(=O)N2CCCc3ccccc32)c1 | -14.4 | 47.6* | -2.6 | -0.9 | -0.3 | -0.6 | 56.3*
CC(C)(C)[C@]1(O)CCN2C[C@H]3c4ccccc4CCc4cccc(c43)[C@@H]2C1 | -0.8 | 25.0* | -1.9 | -2.8 | -0.1 | -1.2 | 42.3*
CCCCn1c(N)c(N(CC(C)C)C(=O)c2ccc(-c3ccc(Cl)cc3)o2)c(=O)[nH]c1=O | -6.3 | · | -2.8 | · | -1.9 | · | ·
CC(C)N(C(=O)c1ccc2nc(-c3ccccc3)c(-c3ccccc3)nc2c1)C(C)C | -3.5 | 83.8* | -1.4 | -1.0 | 0.1 | -1.4 | 104.1*
CCOC(=O)N1CCN(S(=O)(=O)c2ccc(OC)c(Cl)c2Cl)CC1 | -17.2 | 0.5 | 4.2 | 1.8 | 3.4 | · | ·
COc1ccc(S(=O)(=O)N2CCCC2)c(Cl)c1Cl | 2.6 | 11.5* | -1.4 | -0.6 | 0.4 | 0.2 | 4.3
OC(COc1ccccc1)Cn1c2ccccc2c2ccccc21 (centres undefined) | 3.3 | -0.3 | 0.4 | -1.9 | -0.5 | · | ·
CCOc1ccc(NS(=O)(=O)c2ccc(C(=O)NCc3ccncc3)cc2)cc1 | -14.1 | · | 7.3 | · | 7.8 | · | ·
COCCN(CCOC)C(=O)CSc1ccc(S(=O)(=O)N2CCN(C)CC2)cn1 | -3.5 | · | 0.7 | · | 0.4 | · | ·
Cc1cccc(C)c1-n1nnnc1S(=O)(=O)Cc1ccccc1Cl | -8.6 | 25.6* | 0.2 | 0.6 | 0.7 | -0.1 | 14.1*
CC(=O)NC(Cc1ccccc1F)C(=O)NC1CCN(C(=O)NCc2ccccc2)CC1 (centres undefined) | -5.8 | · | 0.7 | · | 0.1 | · | ·
COc1cccc(CN(Cc2ccco2)C(c2ccc(F)cc2)c2nnnn2C(C)(C)C)c1 (centres undefined) | -24.0 | 25.5* | -0.5 | 0.5 | 0.5 | 6.1 | 26.1*
CC1CCN(S(=O)(=O)c2ccc3ccccc3c2)CC1 | -18.4 | 22.1* | -2.2 | -0.4 | -1.3 | 0.2 | 42.9*
Cc1nc(NC(=O)c2csc3ccccc23)sc1C | -10.1 | 17.8* | -1.7 | -2.1 | -1.3 | 1.4 | 28.1*
COC(=O)c1cc(S(=O)(=O)N2CCCC(C)C2)c[nH]1 (centres undefined) | -6.7 | · | -0.4 | · | 1.4 | · | ·
SMILES | OXTR potentiate | TRPML3 ag | OXTR ag | zfTRPN1 agonist | V1aR counter | TRPN1 counter | TRPML3 confirm
CCN1C(=O)c2cccc3c(S(=O)(=O)NCc4ccccc4)ccc1c23 | -8.0 | · | 0.7 | · | 1.7 | · | ·
Cc1nnsc1C(=O)N/N=C/c1ccccc1 | -3.7 | 0.4 | 0.1 | 1.1 | 1.5 | · | ·
CN1/C(=C/C(=O)CSc2ccccc2C(=O)O)C(C)(C)c2ccccc21 | 2.3 | 0.8 | 1.9 | 1.0 | 2.1 | · | ·
COc1cc(/C=C2/SC(=Nc3ccc(O)cc3)NC2=O)ccc1O | -10.1 | 1.8 | 1.7 | 2.1 | 1.7 | · | ·
Cc1ccc(C2=CC(c3ccc(N(C)C)cc3)n3nnnc3N2)cc1 (centres undefined) | -7.0 | 17.7* | 7.0 | 14.5 | 9.9 | 2.2 | 0.2
Cc1ccc(C(=O)NNC(=O)c2cccc(C)c2)cc1 | -1.6 | 0.9 | -0.1 | 1.5 | 1.3 | · | ·
CCOC(=O)c1c(C)oc2ccc(O)c(CN(C)C)c12 | -2.6 | 0.6 | 0.5 | 0.5 | 1.0 | · | ·
CCOC(=O)CN1C(=O)NC(C)(c2ccc(OC(F)F)cc2)C1=O (centres undefined) | -9.2 | 0.3 | 6.0 | -0.3 | 3.5 | · | ·
CCN(c1ccccc1)S(=O)(=O)c1ccc(OC)c(NC(=O)CCc2nc3ccccc3c(=O)[nH]2)c1 | -5.8 | · | -1.9 | · | 0.1 | · | ·
C=CCN1C=CC(=C/C=C(/C#N)C(=O)OCC)C=C1 | -8.4 | 11.8* | 29.1* | 16.2 | 21.0* | 17.7 | 14.4*
COc1ccc(NS(=O)(=O)c2cccc(C(=O)OCC(=O)Nc3cc(C)on3)c2)cc1 | -21.7 | -0.6 | 4.5 | 3.2 | 10.5 | · | ·
Cc1ccc(Cl)cc1N1CCN(S(=O)(=O)N2CCCCC2)CC1 | -12.8 | 29.5* | -2.3 | -0.7 | 0.3 | -1.8 | 111.5*
Cc1ccc(S(=O)(=O)N2CCC(C)CC2)c([N+](=O)[O-])c1 | -3.8 | 47.9* | -2.1 | -0.6 | -0.6 | -0.7 | 60.2*
Cc1ccc(S(=O)(=O)c2c(C)cc(C)nc2Oc2cccc(C(F)(F)F)c2)cc1 | -5.2 | 14.1* | -0.9 | -0.2 | 0.1 | -0.1 | 41.7*
Cc1ccc(C(=O)CSC2=C(C#N)C(c3ccco3)CC(=O)N2)c(C)c1 (centres undefined) | -11.4 | 15.8* | 51.5* | 18.5 | 52.8* | 9.4 | 3.5
Nc1nonc1-n1nnc(C(=O)N/N=C/c2ccc(OCc3ccccc3)cc2)c1CN1CCCCC1 | -2.4 | · | 0.0 | · | 0.8 | · | ·
O=S(=O)(c1ccc(Cl)c2ccccc12)N1CCCC1 | -1.0 | 8.6 | -2.0 | -2.6 | -1.2 | · | ·
Cc1onc(-c2ccccc2Cl)c1C(=O)Nc1cccc(-c2nc3ncccn3c2C)c1 | -2.8 | 11.7* | 0.1 | 5.0 | 0.5 | 8.1 | 12.5*
CCc1nnc(NC(=O)CN2C(=O)N(C)C3(CCCCC3)C2=O)s1 | -3.0 | · | 0.5 | · | 1.3 | · | ·

Assay outcomes from PubChem.
